Among the data in ChEMBL document CHEMBL4118021, “Studies of TAK1-centered polypharmacology with novel covalent TAK1 inhibitors” (Bioorg Med Chem, 2017) are Activity and inhibition values, retold here.

Active and inactive are the calls of the source. The rule behind the calls is not given here.

The target in assay [1] is Bifunctional glutamate/proline--tRNA ligase (Homo sapiens) (UniProt P07814). Put plainly: Binding affinity to EPRS in human NCI-H358 cells at 1 uM by mass spectrometry based pull down assay. In kind it is cell-based.
The target in assay [2] is Membrane-associated progesterone receptor component 1 (Homo sapiens) (UniProt O00264). Nature of the assay: Binding affinity to PGRMC1 in human NCI-H358 cells at 1 uM by mass spectrometry based pull down assay. In kind it is cell-based.
Assay [3] has as its target Trifunctional purine biosynthetic protein adenosine-3 (Homo sapiens) (UniProt P22102). Nature of the assay: Binding affinity to GART in human NCI-H23 cells at 1 uM by mass spectrometry based pull down assay. The class given is cell-based.
In assay [4] the target is Pyrroline-5-carboxylate reductase 1, mitochondrial (Homo sapiens) (UniProt P32322). Nature of the assay: Binding affinity to PYCR1 in human NCI-H358 cells at 1 uM by mass spectrometry based pull down assay. In kind it is cell-based.
The target of assay [5] is T1, 80S Ribosome (Homo sapiens) (UniProt P08865+P42677+P62753+P15880+P23396+P61247+P62701+P22090+P46782+P62081+P62241+P46781+P46783+P62280+P25398+P62277+P62263+P62841+P62244+P62249+P08708+P62269+P39019+P60866+P63220+P62266+P62847+P62851+P62854+P62979+P62857+P62273+P62861+P39023+P36578+P46777+Q02878+P18124+P62424+P62917+P32969+P27635+P62906+P62913+P30050+P26373+P40429+P50914+P61313+P18621+Q07020+Q02543+P84098+P46778+P35268+P62829+P62750+P83731+P61254+P61353+P46776+P46779+P47914+P62888+P62899+P62910+P49207+P42766+P18077+Q9Y3U8+P83881+P61927+P61513+P63173+P62891+P62945+P05388+P05386). Nature of the assay: Binding affinity to RPL17 in human NCI-H23 cells at 1 uM by mass spectrometry based pull down assay. In kind it is cell-based.

Assay [6] deals with Thymidylate synthase (Homo sapiens) (UniProt P04818). Put plainly: Binding affinity to TYMS in human NCI-H23 cells at 1 uM by mass spectrometry based pull down assay. The class given is cell-based.
Assay [7] concerns the target Leucine-rich repeat flightless-interacting protein 1 (Homo sapiens) (UniProt Q32MZ4). Nature of the assay: Binding affinity to LRRFIP1 in human NCI-H358 cells at 1 uM by mass spectrometry based pull down assay. In kind it is cell-based.
In assay [8] the target is T1, 80S Ribosome (Homo sapiens). Nature of the assay: Binding affinity to RPL10 in human NCI-H23 cells at 1 uM by mass spectrometry based pull down assay. The class given is cell-based.
Assay [9] addresses Inter-alpha-trypsin inhibitor heavy chain H2 (Homo sapiens) (UniProt P19823). Nature of the assay: Binding affinity to ITIH2 in human NCI-H358 cells at 1 uM by mass spectrometry based pull down assay. In kind it is cell-based.
The target in assay [10] is Mitochondrial import inner membrane translocase subunit TIM50 (Homo sapiens) (UniProt Q3ZCQ8). Nature of the assay: Binding affinity to TIMM50 in human NCI-H358 cells at 1 uM by mass spectrometry based pull down assay. The class given is cell-based.
Assay [11] deals with Aspartyl aminopeptidase (Homo sapiens) (UniProt Q9ULA0). Nature of the assay: Binding affinity to DNPEP in human NCI-H23 cells at 1 uM by mass spectrometry based pull down assay. In kind it is cell-based.
The target in assay [12] is Small ribosomal subunit protein eS6 (Homo sapiens) (UniProt P62753). Put plainly: Binding affinity to RPS6 in human NCI-H23 cells at 1 uM by mass spectrometry based pull down assay. The class given is cell-based.
The target in assay [13] is X antigen family member 1 (Homo sapiens) (UniProt Q9HD64). Put plainly: Binding affinity to XAGE1B in human NCI-H23 cells at 1 uM by mass spectrometry based pull down assay. The class given is cell-based.
Assay [14] has as its target Deaminated glutathione amidase (Homo sapiens) (UniProt Q86X76). Nature of the assay: Binding affinity to NIT1 in human NCI-H358 cells at 1 uM by mass spectrometry based pull down assay. The class given is cell-based.
Assay [15] addresses Acylamino-acid-releasing enzyme (Homo sapiens) (UniProt P13798). Nature of the assay: Binding affinity to APEH in human NCI-H23 cells at 1 uM by mass spectrometry based pull down assay. The class given is cell-based.
The target in assay [16] is Cysteine and glycine-rich protein 2 (Homo sapiens) (UniProt Q16527). Nature of the assay: Binding affinity to CSRP2 in human NCI-H23 cells at 1 uM by mass spectrometry based pull down assay. The class given is cell-based.
The target of another assay is Nucleolin (Homo sapiens) (UniProt P19338). Put plainly: Binding affinity to NCL in human NCI-H358 cells at 1 uM by mass spectrometry based pull down assay. In kind it is cell-based.
Assay [17] has as its target 14-3-3 protein eta (Homo sapiens) (UniProt Q04917). Nature of the assay: Binding affinity to YWHAH in human NCI-H358 cells at 1 uM by mass spectrometry based pull down assay. The class given is cell-based.
Assay [18] concerns the target Splicing factor 3B subunit 3 (Homo sapiens) (UniProt Q15393). Nature of the assay: Binding affinity to SF3B3 in human NCI-H358 cells at 1 uM by mass spectrometry based pull down assay. In kind it is cell-based.
Assay [19] addresses Serine/threonine-protein kinase MARK1 (Homo sapiens) (UniProt Q9P0L2). Put plainly: Inhibition of MARK1 in human SKCO1 cells at 1 uM after 4 hrs using biotin labeled EVAVKIIDK probe by mass-spectrometric analysis relative to control. In kind it is cell-based.
Assay [20] deals with Mitogen-activated protein kinase kinase kinase 20 (Homo sapiens) (UniProt Q9NYL2). Nature of the assay: Inhibition of human ZAK (1 to 331 residues) expressed in bacterial expression system assessed as enzyme activity at 10 uM by KINOMEScan assay relative to control. Also on record: scale not given: the % may be the effect or the level left. A digest of the protocol:
(§1)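 In vitro ATP-site competition binding assay across a panel of 456 kinases, with compound tested at 1 and 10 μM.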

Assay [21] deals with Vascular endothelial growth factor receptor 2 (Homo sapiens) (UniProt P35968). Nature of the assay: Inhibition of human VEGFR2 (787 to 1253 residues) expressed in mammalian expression system assessed as enzyme activity at 1 uM by KINOMEScan assay relative to control. Also on record: scale not given: the % may be the effect or the level left. A digest of the protocol: as §1

Assay [22] has as its target T2, Dual specificity mitogen-activated protein kinase kinase 5 (Homo sapiens) (UniProt Q13163).
T2 sequence (whole entry): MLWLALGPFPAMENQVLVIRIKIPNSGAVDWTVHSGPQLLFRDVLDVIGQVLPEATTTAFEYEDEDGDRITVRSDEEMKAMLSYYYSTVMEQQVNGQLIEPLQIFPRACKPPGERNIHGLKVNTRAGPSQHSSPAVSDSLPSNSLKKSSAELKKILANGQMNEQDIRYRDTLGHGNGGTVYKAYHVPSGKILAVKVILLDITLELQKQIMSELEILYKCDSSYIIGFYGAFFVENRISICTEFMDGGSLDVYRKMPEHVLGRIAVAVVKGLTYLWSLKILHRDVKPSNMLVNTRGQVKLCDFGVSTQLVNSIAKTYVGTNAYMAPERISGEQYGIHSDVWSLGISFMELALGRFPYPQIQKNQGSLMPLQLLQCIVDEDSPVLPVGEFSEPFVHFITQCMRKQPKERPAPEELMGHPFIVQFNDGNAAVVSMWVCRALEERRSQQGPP
Put plainly: Inhibition of human MEK5 (98 to 448 residues) expressed in mammalian expression system assessed as enzyme activity at 10 uM by KINOMEScan assay relative to control. Also on record: scale not given: the % may be the effect or the level left. The essentials:
as §1

Sequence of Serine/threonine-protein kinase MARK1 (Homo sapiens) (Q9P0L2 whole entry, looked up, the tested form may be a part): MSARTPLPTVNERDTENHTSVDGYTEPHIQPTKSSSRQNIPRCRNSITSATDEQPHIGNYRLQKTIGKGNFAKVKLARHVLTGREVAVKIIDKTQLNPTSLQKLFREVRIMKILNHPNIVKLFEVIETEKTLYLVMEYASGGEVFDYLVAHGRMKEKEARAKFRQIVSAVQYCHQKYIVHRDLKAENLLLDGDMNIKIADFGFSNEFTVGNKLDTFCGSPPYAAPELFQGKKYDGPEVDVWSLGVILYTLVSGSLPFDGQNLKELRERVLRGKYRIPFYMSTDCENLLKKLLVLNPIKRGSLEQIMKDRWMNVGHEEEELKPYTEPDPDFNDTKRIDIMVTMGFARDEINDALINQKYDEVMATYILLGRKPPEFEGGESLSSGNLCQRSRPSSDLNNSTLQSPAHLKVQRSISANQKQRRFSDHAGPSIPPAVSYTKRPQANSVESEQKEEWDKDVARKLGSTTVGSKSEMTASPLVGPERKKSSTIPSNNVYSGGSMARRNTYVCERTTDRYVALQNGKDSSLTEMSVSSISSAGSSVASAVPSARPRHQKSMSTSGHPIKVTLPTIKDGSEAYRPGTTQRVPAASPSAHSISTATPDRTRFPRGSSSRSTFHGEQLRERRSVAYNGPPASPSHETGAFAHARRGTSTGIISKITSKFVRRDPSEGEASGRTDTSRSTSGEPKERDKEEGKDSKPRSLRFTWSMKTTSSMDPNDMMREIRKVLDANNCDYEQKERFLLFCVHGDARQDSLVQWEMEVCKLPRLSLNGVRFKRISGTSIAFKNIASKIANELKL
Sequence of Pyrroline-5-carboxylate reductase 1, mitochondrial (Homo sapiens) (P32322 whole entry): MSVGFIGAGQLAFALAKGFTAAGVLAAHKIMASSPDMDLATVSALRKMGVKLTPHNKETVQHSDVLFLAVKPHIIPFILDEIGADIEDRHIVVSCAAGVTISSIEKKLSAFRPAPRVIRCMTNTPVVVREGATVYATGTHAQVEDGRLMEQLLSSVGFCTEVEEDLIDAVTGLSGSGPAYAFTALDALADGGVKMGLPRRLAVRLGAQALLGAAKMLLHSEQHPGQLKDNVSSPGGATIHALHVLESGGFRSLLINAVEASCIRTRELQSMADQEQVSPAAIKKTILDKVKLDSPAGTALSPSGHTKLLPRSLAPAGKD
Sequence of Cysteine and glycine-rich protein 2 (Homo sapiens) (Q16527 whole entry): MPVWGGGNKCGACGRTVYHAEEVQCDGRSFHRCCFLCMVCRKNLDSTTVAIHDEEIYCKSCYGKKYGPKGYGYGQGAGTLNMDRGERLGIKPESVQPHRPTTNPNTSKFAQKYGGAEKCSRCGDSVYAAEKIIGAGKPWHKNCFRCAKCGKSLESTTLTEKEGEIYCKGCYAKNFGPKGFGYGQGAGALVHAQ
Sequence of Inter-alpha-trypsin inhibitor heavy chain H2 (Homo sapiens) (P19823 whole entry): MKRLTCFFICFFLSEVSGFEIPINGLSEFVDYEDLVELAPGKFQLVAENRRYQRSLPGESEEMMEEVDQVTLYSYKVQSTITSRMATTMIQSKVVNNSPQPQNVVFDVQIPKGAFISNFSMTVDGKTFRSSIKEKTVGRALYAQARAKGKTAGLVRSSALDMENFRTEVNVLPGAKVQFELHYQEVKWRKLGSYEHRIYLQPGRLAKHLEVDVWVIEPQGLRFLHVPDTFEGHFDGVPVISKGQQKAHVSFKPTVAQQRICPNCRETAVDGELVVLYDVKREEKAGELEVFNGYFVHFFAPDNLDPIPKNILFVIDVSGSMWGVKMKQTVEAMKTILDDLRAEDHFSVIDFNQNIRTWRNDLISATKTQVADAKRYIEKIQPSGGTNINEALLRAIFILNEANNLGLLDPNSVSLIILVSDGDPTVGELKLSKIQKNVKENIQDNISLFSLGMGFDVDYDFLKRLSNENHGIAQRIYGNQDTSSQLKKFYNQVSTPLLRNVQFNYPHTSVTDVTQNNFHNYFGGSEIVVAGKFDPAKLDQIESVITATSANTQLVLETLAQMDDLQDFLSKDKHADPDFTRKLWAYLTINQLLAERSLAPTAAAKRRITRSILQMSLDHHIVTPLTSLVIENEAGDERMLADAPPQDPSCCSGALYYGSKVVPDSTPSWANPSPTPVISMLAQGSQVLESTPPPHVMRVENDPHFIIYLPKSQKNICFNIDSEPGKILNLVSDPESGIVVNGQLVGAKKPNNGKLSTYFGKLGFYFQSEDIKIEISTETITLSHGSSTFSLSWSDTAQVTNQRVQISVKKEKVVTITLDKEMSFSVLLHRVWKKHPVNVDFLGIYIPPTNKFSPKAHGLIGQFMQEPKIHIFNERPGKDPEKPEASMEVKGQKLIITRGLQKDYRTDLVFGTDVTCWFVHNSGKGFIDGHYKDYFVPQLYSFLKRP
Sequence of X antigen family member 1 (Homo sapiens) (Q9HD64 whole entry): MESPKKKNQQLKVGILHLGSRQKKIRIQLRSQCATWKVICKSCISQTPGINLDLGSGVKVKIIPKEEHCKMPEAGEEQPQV
Sequence of Trifunctional purine biosynthetic protein adenosine-3 (Homo sapiens) (P22102 whole entry): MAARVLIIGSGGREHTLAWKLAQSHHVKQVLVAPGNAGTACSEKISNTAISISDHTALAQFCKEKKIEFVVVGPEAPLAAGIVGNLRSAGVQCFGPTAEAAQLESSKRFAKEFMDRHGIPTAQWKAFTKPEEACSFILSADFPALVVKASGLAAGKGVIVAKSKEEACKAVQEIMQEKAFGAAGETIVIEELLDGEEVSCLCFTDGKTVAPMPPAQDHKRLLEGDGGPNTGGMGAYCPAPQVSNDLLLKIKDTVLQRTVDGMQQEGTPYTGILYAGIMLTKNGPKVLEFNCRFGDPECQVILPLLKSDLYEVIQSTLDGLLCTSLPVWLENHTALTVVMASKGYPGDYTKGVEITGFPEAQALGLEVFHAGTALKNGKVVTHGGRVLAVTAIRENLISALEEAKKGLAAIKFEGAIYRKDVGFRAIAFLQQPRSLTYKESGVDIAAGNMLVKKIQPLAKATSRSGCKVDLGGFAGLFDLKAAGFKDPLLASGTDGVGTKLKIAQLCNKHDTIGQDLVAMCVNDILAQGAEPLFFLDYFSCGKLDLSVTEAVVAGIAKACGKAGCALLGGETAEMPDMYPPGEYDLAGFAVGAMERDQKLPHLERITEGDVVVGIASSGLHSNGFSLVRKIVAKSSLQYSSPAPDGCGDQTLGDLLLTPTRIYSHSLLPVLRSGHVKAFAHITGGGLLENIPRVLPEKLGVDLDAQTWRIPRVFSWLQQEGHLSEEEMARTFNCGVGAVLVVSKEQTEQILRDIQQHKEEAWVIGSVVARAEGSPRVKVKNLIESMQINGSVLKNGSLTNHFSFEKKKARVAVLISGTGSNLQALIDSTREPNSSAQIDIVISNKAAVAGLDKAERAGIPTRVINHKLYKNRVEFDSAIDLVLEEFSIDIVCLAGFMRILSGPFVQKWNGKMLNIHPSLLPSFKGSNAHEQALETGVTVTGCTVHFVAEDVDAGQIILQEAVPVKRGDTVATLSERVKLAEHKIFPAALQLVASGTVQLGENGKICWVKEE
Sequence of Bifunctional glutamate/proline--tRNA ligase (Homo sapiens) (P07814 whole entry): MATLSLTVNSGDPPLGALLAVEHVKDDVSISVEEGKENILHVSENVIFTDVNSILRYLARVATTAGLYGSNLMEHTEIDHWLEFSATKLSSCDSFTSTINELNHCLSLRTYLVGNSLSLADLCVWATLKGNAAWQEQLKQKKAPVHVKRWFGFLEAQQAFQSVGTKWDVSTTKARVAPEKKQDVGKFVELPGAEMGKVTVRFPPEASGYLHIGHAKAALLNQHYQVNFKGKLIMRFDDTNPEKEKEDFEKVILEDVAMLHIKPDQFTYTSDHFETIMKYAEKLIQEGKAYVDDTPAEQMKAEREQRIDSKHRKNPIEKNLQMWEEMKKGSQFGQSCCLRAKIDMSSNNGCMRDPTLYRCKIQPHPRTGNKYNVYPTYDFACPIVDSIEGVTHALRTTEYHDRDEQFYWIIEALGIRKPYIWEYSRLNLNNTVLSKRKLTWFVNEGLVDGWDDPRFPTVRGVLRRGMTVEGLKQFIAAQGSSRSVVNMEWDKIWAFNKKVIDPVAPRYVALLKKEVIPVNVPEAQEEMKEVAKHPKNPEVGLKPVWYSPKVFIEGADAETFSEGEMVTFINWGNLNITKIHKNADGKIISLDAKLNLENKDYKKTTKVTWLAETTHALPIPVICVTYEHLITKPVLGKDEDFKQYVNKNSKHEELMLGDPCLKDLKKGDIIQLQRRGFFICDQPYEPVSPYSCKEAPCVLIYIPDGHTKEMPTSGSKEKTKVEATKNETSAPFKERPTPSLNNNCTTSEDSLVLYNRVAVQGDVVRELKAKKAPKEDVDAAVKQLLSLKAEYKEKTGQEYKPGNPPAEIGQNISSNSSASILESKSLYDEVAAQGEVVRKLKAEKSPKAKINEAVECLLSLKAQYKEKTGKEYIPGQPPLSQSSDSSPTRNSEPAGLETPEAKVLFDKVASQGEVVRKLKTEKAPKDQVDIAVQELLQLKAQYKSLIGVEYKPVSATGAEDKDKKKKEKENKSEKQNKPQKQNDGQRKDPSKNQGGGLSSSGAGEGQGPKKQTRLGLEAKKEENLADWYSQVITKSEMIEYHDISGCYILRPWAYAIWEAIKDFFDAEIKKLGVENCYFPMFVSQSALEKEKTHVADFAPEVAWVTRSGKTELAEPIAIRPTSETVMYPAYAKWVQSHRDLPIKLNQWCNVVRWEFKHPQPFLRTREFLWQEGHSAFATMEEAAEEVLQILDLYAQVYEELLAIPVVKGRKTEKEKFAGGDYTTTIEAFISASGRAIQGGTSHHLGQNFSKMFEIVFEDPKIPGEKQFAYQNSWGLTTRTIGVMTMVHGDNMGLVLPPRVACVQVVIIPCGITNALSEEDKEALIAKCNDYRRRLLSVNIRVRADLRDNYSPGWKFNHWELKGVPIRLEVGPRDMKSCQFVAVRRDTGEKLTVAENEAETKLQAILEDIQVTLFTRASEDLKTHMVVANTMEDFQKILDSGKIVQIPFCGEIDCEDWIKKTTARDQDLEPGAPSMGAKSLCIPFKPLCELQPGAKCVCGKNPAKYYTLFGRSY
Sequence of Membrane-associated progesterone receptor component 1 (Homo sapiens) (O00264 whole entry): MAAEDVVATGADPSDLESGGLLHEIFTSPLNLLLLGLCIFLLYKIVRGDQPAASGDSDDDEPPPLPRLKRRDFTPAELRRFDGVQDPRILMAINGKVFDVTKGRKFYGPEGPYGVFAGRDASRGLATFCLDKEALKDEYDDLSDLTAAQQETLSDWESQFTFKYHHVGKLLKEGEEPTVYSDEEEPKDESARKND

Regarding `C=CC(=O)Nc1ccccc1Nc1nc(Nc2ccc(N3CCN(CCOCCOCCOCCNC(=O)CCCC[C@@H]4SC[C@@H]5NC(=O)N[C@@H]54)CC3)cc2)ncc1Cl`, the outcome in assay [1], in assay [2], in [3], in [4], in assay [5] and in assay [6] was Active. In addition, the result in [7], in [8], in [9], in [10], in assay [11] and in assay [12] was Active. The outcome (in assay [13]; in assay [14]; in [15]; in assay [16]; on Nucleolin (Homo sapiens); in [17]) was Active. The result in assay [18] was Active.

In general, inhibition refers to the drop in the measured response relative to a control, in per cent. In the case of `C=CC(=O)Nc1ccccc1Nc1nc(Nc2ccc(N3CCN(C)CC3)cc2)ncc1Cl`, the inhibition in assay [19] was -5.7%.

Consider `COc1cc(O)c2c(c1)/C=C/C[C@H](O)[C@H](O)C(=O)/C=C\C[C@H](C)OC2=O`, for which the Activity in assay [20] was 2.2%; in assay [21] it was 78%; in assay [22] it was 0.1%.
